From ChEMBL document CHEMBL1158681, “Flavones and sesquiterpene lactones from Achillea atrata subsp. multifida: antimicrobial activity” (1999)
Converted amounts (≈) assume the structure as drawn. The source made the active and inactive calls. The calls are words filed in the database; no cut-off is given here.

Assays:
[1] = test system: Bacillus subtilis; test: Antimicrobial activity against Bacillus subtilis IP 5832 after 24 hrs by agar well diffusion method; format: functional
Outline: (§1)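 Agar well diffusion: stationary-phase culture suspended in saline at approx. 10^5 cfu/mL, 200 µL spread on Mueller-Hinton agar (bacteria) or Sabouraud agar (yeast, fungi). Test samples at 50 µg/50 µL added to wells. Incubated 24 h (bacteria, yeast) or 48 h (fungi). Read-out is inhibition zone diameter.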

[2] = test system: Candida albicans; test: Antimicrobial activity against Candida albicans ATCC 24433 after 24 hrs by agar well diffusion method; format: functional; outline: as §1
[3] = test system: Escherichia coli; test: Antimicrobial activity against Escherichia coli ATCC 25922 after 24 hrs by agar well diffusion method; format: functional; outline: as §1
[4] = test system: Staphylococcus aureus; test: Antimicrobial activity against Staphylococcus aureus ATCC 25923 after 24 hrs by agar well diffusion method; format: functional, organism-based; outline: as §1
[5] = test system: Aspergillus niger; test: Antimicrobial activity against Aspergillus niger after 48 hrs by agar well diffusion method; format: functional, organism-based; outline: as §1
[6] = test system: Candida albicans; test: Antimicrobial activity against Candida albicans ATCC 24433 after 24 hrs using sabouraud liquid medium; format: functional
Outline: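 Broth MIC in duplicate in Sabouraud liquid medium. Samples made up at 1 mg/mL in DMSO, then serially diluted over 100-0.1 µg/mL. Inoculum is stationary-phase culture at 10^5 cfu/mL. Incubated 37 °C for 24 h. MIC taken as the lowest concentration preventing any visible growth.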

Compound	inhibition zone (IZ) [1]	inhibition zone (IZ) [2]	inhibition zone (IZ) [3]	Activity [4]	Activity [5]	MIC ([6]; ATCC 24433, 24 h)	MIC [6]
O=c1cc(-c2ccc(O)cc2)oc2cc(O)cc(O)c12 [APIGENIN]	6 mm	10 mm	6 mm	inactive	inactive	3 µg/mL (≈ 11.1 µM)	–
O=c1cc(-c2ccc(O)cc2)oc2cc(O[C@@H]3O[C@H](CO)[C@@H](O)[C@H](O)[C@H]3O)cc(O)c12 [APIGETRIN]	6 mm	–	–	inactive	inactive	–	–
COc1ccc(-c2oc3cc(O)c(OC)c(O)c3c(=O)c2OC)cc1O [CENTAUREIDIN]	6 mm	11 mm	–	inactive	inactive	3 µg/mL (≈ 8.33 µM)	–
COc1ccc(-c2oc3cc(O)c(OC)c(O)c3c(=O)c2OC)cc1 [SANTIN]	6 mm	8 mm	6 mm	inactive	inactive	3 µg/mL (≈ 8.71 µM)	–
NYSTATIN	–	–	–	–	–	–	3.12 µg/mL
